Measurements from ChEMBL document CHEMBL1122519, “Bispyridinamines: a new class of topical antimicrobial agents as inhibitors of dental plaque” (1984).

Experiments:
Escherichia coli [1] = test: Minimum inhibitory concentration against Escherichia coli (Vogel); type: functional
How it was run: (§1)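 Serial twofold tube dilution in tryptose phosphate broth. Each compound was prepared as a 1000 μg/mL aqueous stock and diluted in double-strength broth, then 2×10^5 cells were added. Tubes were incubated aerobically at 37 °C for 24 h. The MIC was taken as the lowest concentration with no visible growth.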

Escherichia coli [2] = test: Antimicrobial minimum inhibitory concentration against Escherichia coli 100/B22; type: functional; how it was run: as §1
Actinomyces viscosus = test: Compound is evaluated for minimal bactericidal concentration against plaque formation for Actinomyces viscosus; type: functional, organism-based
How it was run: (§2)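 Preformed in vitro plaques of S. mutans NCTC 10449 or A. viscosus M-100 were grown on ceramic hydroxylapatite under anaerobic conditions at 37 °C in sucrose-supplemented medium. Plaques were immersed for 30 min at 37 °C in compound at 0.3–20 mM, rinsed, and moved to broth containing bromocresol purple. Kill was judged by no acid production, no turbidity increase and no growth on plating at 48 h. Plaques were run in quadruplicate.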

Streptococcus mutans [3] = test: Compound is evaluated for minimal bactericidal concentration against plaque formation for Streptococcus mutans; type: functional, organism-based; how it was run: as §2
[4] = Compound is evaluated for stain index; type: functional
How it was run: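 Ratio of the minimum concentration staining a plaque-free ceramic hydroxylapatite plate to the minimum plaque-inhibiting concentration, both run under the same conditions. Plates got two 1-min soaks (0.1–0.001%), each followed by air-drying, then a water rinse. They were then held 24 h anaerobically at 37 °C in sucrose beef-extract medium, with or without S. mutans OMZ-61, repeated once. Staining was 1-min 1% FD&C Red No. 3, scored visually.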

Streptococcus mutans [5] = test: Minimum plaque inhibitory concentration using a standard test organism, Streptococcus mutans OMZ-61; type: functional, organism-based
How it was run: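 Ceramic hydroxylapatite plates were soaked twice for 1 min each in compound at […] (aqueous), air-dried and rinsed, then hung in sucrose beef-extract medium (pH 7.0) inoculated with late-log S. mutans OMZ-61. Incubation was anaerobic at 37 °C for 24 h, and treatment plus reinoculation were repeated for a second 24 h. Plaque was stained with 1% FD&C Red No. 3 and scored visually. The value is the lowest concentration giving no plaque while medium growth matched control.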

Pseudomonas aeruginosa [6] = test: Minimum antimicrobial inhibitory concentration against Pseudomonas aeruginosa MGH-2; type: functional; how it was run: as §1
Staphylococcus aureus [7] = test: Minimum antimicrobial inhibitory concentration against Staphylococcus aureus; type: functional; how it was run: as §1
Escherichia coli [8] = test: Antimicrobial minimum inhibitory concentration against Escherichia coli AB1932-1; type: functional; how it was run: as §1
Klebsiella pneumoniae = test: Minimum inhibitory concentration against Klebsiella pneumonia 39645; type: functional; how it was run: as §1
Proteus mirabilis [9] = test: Minimum antimicrobial inhibitory concentration against Proteus mirabilis MGH-1; type: functional; how it was run: as §1
Proteus mirabilis [10] = test: Compound is evaluated for the antimicrobial minimum inhibitory concentration against Proteus mirabilis MGH-1; type: functional; how it was run: as §1
Staphylococcus aureus [11] = test: Compound is evaluated for the antimicrobial minimum inhibitory concentration against Staphylococcus aureus (Smith); type: functional; how it was run: as §1
Pseudomonas aeruginosa [12] = test: Compound is evaluated for the antimicrobial minimum inhibitory concentration against Pseudomonas aeruginosa MGH-1; type: functional
Streptococcus mutans [13] = test: Compound is evaluated for minimum plaque inhibitory concentration using a standard test organism, Streptococcus mutans OMZ-61; type: functional
How it was run: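 S. mutans OMZ-61 in pH 7.0 beef extract–trypticase medium with 0.5% sucrose. Sterile ceramic hydroxylapatite plates got two 1-min soaks in 0.1–0.001% compound, each followed by 1-min air-drying, then a 5-min water rinse. Plates were put in inoculated medium at 37 °C anaerobically for 24 h. The cycle was repeated for a second 24 h. Plaque was stained with 1% FD&C Red No. 3. Value is the lowest concentration completely preventing plaque.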

Streptococcus mutans [14] = test: Compound is evaluated for the effect of saliva upon the antiplaque activity at 5% of saliva and at 0.01 percentage of compound; - = No staining; type: functional, organism-based
How it was run: (§3)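 Hydroxylapatite plates were treated twice daily with 1-min exposures to aqueous compound (0.001–0.1%), air-dried and rinsed. They were then incubated anaerobically at 37 °C with S. mutans in sucrose medium for 48 h. The medium held 0, 5 or 50% pooled, centrifuged, filter-sterilised human saliva. Plaque and plate staining were scored visually after FD&C Red No. 3 dye. Staining was scored on plates run without organism.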

Streptococcus mutans [15] = test: Compound is evaluated for the effect of saliva upon the antiplaque activity at 5% of saliva and at 0.005 percentage of compound; + = Slight plaque accumulation; type: functional, organism-based; how it was run: as §3
Streptococcus mutans [16] = test: Compound is evaluated for the effect of saliva upon the antiplaque activity at 50% of saliva and at 0.1 percentage of compound; + = Slight plaque accumulation; type: functional, organism-based; how it was run: as §3
Streptococcus mutans [17] = test: Compound is evaluated for the effect of saliva upon the antiplaque activity at 50% of saliva and at 0.1 percentage of compound; - = No staining; type: functional, organism-based; how it was run: as §3
Streptococcus mutans [18] = test: Compound is evaluated for the effect of saliva upon the antiplaque activity at 50% of saliva and at 0.005 percentage of compound; - = No staining; type: functional, organism-based; how it was run: as §3
Streptococcus mutans [19] = test: Compound is evaluated for the effect of saliva upon the antiplaque activity at 0% of saliva and at 0.1 percentage of compound; - = No plaque accumulation; type: functional, organism-based; how it was run: as §3
Streptococcus mutans [20] = test: Compound is evaluated for the effect of saliva upon the antiplaque activity at 0% of saliva and at 0.01 percentage of compound; + = Slight staining; type: functional, organism-based; how it was run: as §3
Streptococcus mutans [21] = test: Compound is evaluated for the effect of saliva upon the antiplaque activity at 0% of saliva and at 0.005 percentage of compound; + = Slight staining; type: functional, organism-based; how it was run: as §3
Streptococcus mutans [22] = test: Compound is evaluated for the effect of saliva upon the antiplaque activity at 50% of saliva and at 0.01 percentage of compound; - = No staining; type: functional, organism-based; how it was run: as §3
Streptococcus mutans [23] = test: Compound is evaluated for the effect of saliva upon the antiplaque activity at 0% of saliva and at 0.01 percentage of compound; - = No plaque accumulation; type: functional, organism-based; how it was run: as §3
Streptococcus mutans [24] = test: Compound is evaluated for the effect of saliva upon the antiplaque activity at 5% of saliva and at 0.01 percentage of compound; + = Slight plaque accumulation; type: functional, organism-based; how it was run: as §3
Streptococcus mutans [25] = test: Compound is evaluated for the effect of saliva upon the antiplaque activity at 0% of saliva and at 0.1 percentage of compound; - = No staining; type: functional, organism-based; how it was run: as §3
Streptococcus mutans [26] = test: Compound is evaluated for the effect of saliva upon the antiplaque activity at 0% of saliva and at 0.001 percentage of compound; - = No plaque accumulation; type: functional, organism-based; how it was run: as §3
Streptococcus mutans [27] = test: Compound is evaluated for the inhibition of plaque-forming enzyme of Streptococcus mutans OMZ-61; type: functional
How it was run: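 S. mutans OMZ-61 was grown anaerobically at 37 °C for 24 h in glucose medium. The cell-free filtrate, adjusted to pH 5.5, served as the dextran/levan sucrase source. Reactions contained 3 μmol 14C-sucrose in citrate phosphate buffer pH 5.5 with 4% EtOH and ran 2 h at 37 °C. MeOH-insoluble polysaccharide was counted by scintillation. Compounds were tested at 50, 160 and 500 μg base/mL, with lower levels if needed, and I50 was read graphically.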

Streptococcus mutans [28] = test: Compound is evaluated for the effect of saliva upon the antiplaque activity at 0% of saliva and at 0.005 percentage of compound; - = No plaque accumulation; type: functional, organism-based; how it was run: as §3
Streptococcus mutans [29] = test: Compound is evaluated for the effect of saliva upon the staining potential at 0% of saliva and at 0.001 percentage of compound; - = No staining; type: functional, organism-based; how it was run: as §3
Streptococcus mutans [30] = test: Compound is evaluated for the effect of saliva upon the antiplaque activity at 50% of saliva and at 0.01 percentage of compound; + = Slight plaque accumulation; type: functional, organism-based; how it was run: as §3

Compound	MIC (Escherichia coli [1])	MIC (Escherichia coli [2])	Concentration (Actinomyces viscosus)	Concentration (Streptococcus mutans [3])	Stain index [4]	Concentration (Streptococcus mutans [5])	MIC (Pseudomonas aeruginosa [6])	MIC (Staphylococcus aureus [7])	MIC (Escherichia coli [8])	MIC (Klebsiella pneumoniae)	MIC (Proteus mirabilis [9])	further results
CCCCCCN=c1ccn(CCCCCCCCCCCCCCn2ccc(=NCCCCCC)cc2)cc1.Cl.Cl	1 mg/L	0.5 mg/L	2.8 mM	1.4 mM	1	0.004%	3.9 mg/L	0.5 mg/L	0.5 mg/L	1 mg/L	3.9 mg/L	
Br.Br.CCCCCCCCCN=c1ccn(CCCCCCCCn2ccc(=NCCCCCCCCC)cc2)cc1	3.9 mg/L	2 mg/L	2.5 mM	2.5 mM	1	0.004%	7.8 mg/L	1 mg/L	2 mg/L	2 mg/L	3.9 mg/L	
Br.Br.N=c1ccn(CCCCn2ccc(=N)cc2)cc1	500 mg/L									> 500 mg/L		MIC (Proteus mirabilis [10]): > 500 mg/L; MIC (Staphylococcus aureus [11]): 125 mg/L; MIC (Pseudomonas aeruginosa [12]): > 500 mg/L; Min plague Inhibitory (Streptococcus mutans [13]): >1%
CCCCCCCCCCCCCCCC[n+]1ccccc1.[Cl-]												Staining potential (Streptococcus mutans [14]): No staining; Plaque accum (Streptococcus mutans [15]): No plaque accumulation; Plaque accum (Streptococcus mutans [16]): No plaque accumulation; Staining potential (Streptococcus mutans [17]): No staining; Staining potential (Streptococcus mutans [18]): No staining; Plaque accum (Streptococcus mutans [19]): No plaque accumulation; Staining potential (Streptococcus mutans [20]): No staining; Staining potential (Streptococcus mutans [21]): No staining; Staining potential (Streptococcus mutans [22]): No staining; Plaque accum (Streptococcus mutans [23]): No plaque accumulation; Plaque accum (Streptococcus mutans [24]): No plaque accumulation; Staining potential (Streptococcus mutans [25]): No staining; Plaque accum (Streptococcus mutans [26]): No plaque accumulation; I50 (Streptococcus mutans [27]): 95 (ug of base) ml-1; Plaque accum (Streptococcus mutans [28]): No plaque accumulation; Staining potential (Streptococcus mutans [29]): No staining; Plaque accum (Streptococcus mutans [30]): No plaque accumulation
Br.Br.CCCCCCCCCN=c1ccn(CCCCCCCCCCn2ccc(=NCCCCCCCCC)cc2)cc1	2 mg/L	3.9 mg/L	2.7 mM	1.35 mM	1	0.004%	3.9 mg/L	2 mg/L	3.9 mg/L	3.9 mg/L	3.9 mg/L	
Br.Br.CCCCCCCCN=c1ccn(CCCCCCCCCCCCCCn2ccc(=NCCCCCCCC)cc2)cc1	7.8 mg/L	3.9 mg/L	2.6 mM	1.3 mM	2	0.005%	3.9 mg/L	1 mg/L	3.9 mg/L	7.8 mg/L	3.9 mg/L	
